Test results: article PMC8771160 (Oncology Reports, 2022)

How the values were obtained:
[1] = system: DG75; test: Cell proliferation assay; assay type: cell-based; conditions: KSHV (−) cell line DG75, 24 h
Summary of the method: (§1)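 PEL lines, KSHV-negative B-lymphoma lines or PBMCs were seeded at 1×10^4 cells/well and cultured with or without test compound at 37°C for 24 h. Cell Count Reagent SF was added (10 µl to 90 µl suspension) for 2 h at 37°C, and OD was read at 450 nm. Viability is expressed as % of untreated cells.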

[2] = system: Ramos; test: Cell proliferation assay; assay type: cell-based; conditions: KSHV (−) cell line Ramos, 24 h
Summary of the method: as §1

[3] = system: HBL6; test: Cell proliferation assay; assay type: cell-based; conditions: KSHV (+) cell line HBL6, 24 h
Summary of the method: as §1

[4] = system: BCBL1; test: Cell proliferation assay; assay type: cell-based; conditions: KSHV (+) cell line BCBL1, 24 h
Summary of the method: as §1

[5] = system: BC3; test: Cell proliferation assay; assay type: cell-based; conditions: KSHV (+) cell line BC3, 24 h
Summary of the method: as §1

[6] = system: KSHV-uninfected B cell lines; test: Cell proliferation assay, KSHV-uninfected B cell lines as a group; assay type: cell-based; conditions: 6.25 and 12.5 µM, 24 h
Summary of the method: as §1

[7] = system: HIV RT; conditions: cited from earlier work
[8] = system: influenza virus endonuclease; conditions: cited from earlier work
[9] = system: HCV NS5B; conditions: cited from earlier work
[10] = system: cancer cell proliferation; conditions: cited from earlier work

Work on “1,1,1′,1′-tetramethyl [60]fullerenodipyrrolidinium diiodide [Derivative #1]” yielded a CC50 [1] of 23.4 µM, a CC50 [2] of 24.9 µM and a CC50 [3] of 19.7 µM. The CC50 [4] was > 25 µM, the CC50 [5] was 15.5 µM and the “viability of DG75 and Ramos cells compared with the controls” value [6] was “increased the viability”. The “HIV RT inhibitory activity” value [7] was “displayed HIV RT inhibitory activity”, the “influenza virus endonuclease inhibitory activity” value [8] was “inhibitory activities” and the “HCV NS5B inhibitory activity” value [9] was “inhibiting”. The cancer cell proliferation [10] was “suppressed cancer cell proliferation”.
